The target in assay [1] is T1, Son of sevenless homolog 1 (Homo sapiens) (UniProt Q07889).
T1 sequence (whole entry): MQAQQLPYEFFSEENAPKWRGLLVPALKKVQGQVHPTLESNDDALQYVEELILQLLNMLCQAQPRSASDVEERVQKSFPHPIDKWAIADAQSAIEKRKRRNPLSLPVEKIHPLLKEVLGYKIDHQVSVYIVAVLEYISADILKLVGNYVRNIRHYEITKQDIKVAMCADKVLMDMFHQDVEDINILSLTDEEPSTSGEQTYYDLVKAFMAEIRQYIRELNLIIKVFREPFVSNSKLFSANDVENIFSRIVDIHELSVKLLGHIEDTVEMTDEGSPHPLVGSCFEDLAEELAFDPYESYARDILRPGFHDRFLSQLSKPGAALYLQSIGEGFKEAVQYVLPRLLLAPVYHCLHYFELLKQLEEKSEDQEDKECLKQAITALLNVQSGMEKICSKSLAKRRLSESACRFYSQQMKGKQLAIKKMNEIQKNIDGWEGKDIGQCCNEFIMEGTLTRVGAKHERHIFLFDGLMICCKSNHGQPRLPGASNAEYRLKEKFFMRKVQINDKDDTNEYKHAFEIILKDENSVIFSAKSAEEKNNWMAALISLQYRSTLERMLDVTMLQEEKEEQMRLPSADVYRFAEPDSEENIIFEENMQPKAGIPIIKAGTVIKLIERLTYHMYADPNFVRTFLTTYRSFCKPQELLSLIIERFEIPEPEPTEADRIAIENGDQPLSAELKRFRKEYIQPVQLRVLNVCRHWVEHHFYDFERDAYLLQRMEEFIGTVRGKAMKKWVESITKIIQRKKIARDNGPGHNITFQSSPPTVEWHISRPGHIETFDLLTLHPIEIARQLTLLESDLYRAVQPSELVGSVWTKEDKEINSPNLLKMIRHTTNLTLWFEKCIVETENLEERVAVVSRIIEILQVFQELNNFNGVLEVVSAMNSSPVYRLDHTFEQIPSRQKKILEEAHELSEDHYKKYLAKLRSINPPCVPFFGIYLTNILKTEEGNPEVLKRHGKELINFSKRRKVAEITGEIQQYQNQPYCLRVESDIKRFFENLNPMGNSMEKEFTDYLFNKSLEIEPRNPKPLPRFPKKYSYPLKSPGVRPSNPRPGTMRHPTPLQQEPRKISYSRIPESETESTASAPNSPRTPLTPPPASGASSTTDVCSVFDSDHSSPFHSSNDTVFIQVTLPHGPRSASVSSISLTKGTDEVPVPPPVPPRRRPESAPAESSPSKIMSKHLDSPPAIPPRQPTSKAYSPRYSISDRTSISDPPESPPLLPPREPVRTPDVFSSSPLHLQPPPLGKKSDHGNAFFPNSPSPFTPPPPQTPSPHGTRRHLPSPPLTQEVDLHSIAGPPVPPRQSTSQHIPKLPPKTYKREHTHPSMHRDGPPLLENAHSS
Description: Biphasic activity at SOS1 in human HeLa cells assessed as reduction in ERK1/2 T202/Y204 phosphorylation at 100 uM measured after 30 mins by Western blot analysis. It counts as cell-based. Put shortly: (§1)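 HeLa cells treated for 30 min with compound at concentrations up to 100 μM. RAS-GTP and ERK1/2 phosphorylated at T202/Y204 were detected by blotting and quantified. EGF (50 ng/mL, 5 min) served as the positive control for pathway activation.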
(A western blot detects proteins with antibodies after separation by electrophoresis.)

The target in assay [2] is T1, Son of sevenless homolog 1 (Homo sapiens). Description: Activation of SOS1 in human HeLa cells assessed as effect on RAS-GTP levels by measuring […] at 3.1 uM after 30 mins by active RAS pull-down assay relative to control. The format is cell-based. Put shortly: as §1
Assay [3] shares this target. The assay can be described thus: Activation of SOS1 in human HeLa cells assessed as effect on RAS-GTP levels by measuring […] at 6.3 uM after 30 mins by active RAS pull-down assay relative to control. It counts as cell-based. Put shortly:
as §1

Assay [4] shares this target. The assay can be described thus: Activation of SOS1 in human HeLa cells assessed as effect on RAS-GTP levels by measuring […] at 12.5 uM after 30 mins by active RAS pull-down assay relative to control. It counts as cell-based. Put shortly: as §1
Assay [5] shares this target. Description: Activation of SOS1 in human HeLa cells assessed as effect on RAS-GTP levels by measuring […] at 25 uM after 30 mins by active RAS pull-down assay relative to control. It counts as cell-based. Put shortly:
as §1

The target is the same in assay [6]. Description: Activation of SOS1 in human HeLa cells assessed as effect on RAS-GTP levels by measuring […] at 50 uM after 30 mins by active RAS pull-down assay relative to control. It counts as cell-based. A digest of the protocol:
as §1

The target is the same in assay [7]. Description: Activation of SOS1 in human HeLa cells assessed as effect on RAS-GTP levels by measuring […] at 100 uM after 30 mins by active RAS pull-down assay relative to control. It counts as cell-based. Put shortly: as §1
Assay [8] shares this target. Description: Activation of SOS1 in human HeLa cells assessed as effect on ERK1/2 phosphorylation at T202/Y204 residue by measuring […] at 3.1 uM after 30 mins by Western blot analysis relative to control. It counts as cell-based. A digest of the protocol: as §1
The target is the same in assay [9]. The assay can be described thus: Activation of SOS1 in human HeLa cells assessed as effect on ERK1/2 phosphorylation at T202/Y204 residue by measuring […] at 6.3 uM after 30 mins by Western blot analysis relative to control. It counts as cell-based. A digest of the protocol: as §1
Assay [10] shares this target. Description: Activation of SOS1 in human HeLa cells assessed as effect on ERK1/2 phosphorylation at T202/Y204 residue by measuring […] at 12.5 uM after 30 mins by Western blot analysis relative to control. It counts as cell-based. Put shortly:
as §1

For assay [11] the target is unchanged. The assay can be described thus: Activation of SOS1 in human HeLa cells assessed as effect on ERK1/2 phosphorylation at T202/Y204 residue by measuring […] at 25 uM after 30 mins by Western blot analysis relative to control. The format is cell-based. Put shortly: as §1
The target is the same in assay [12]. The assay can be described thus: Activation of SOS1 in human HeLa cells assessed as effect on ERK1/2 phosphorylation at T202/Y204 residue by measuring […] at 50 uM after 30 mins by Western blot analysis relative to control. The format is cell-based. Put shortly:
as §1

The target is the same in assay [13]. Description: Activation of SOS1 in human HeLa cells assessed as effect on ERK1/2 phosphorylation at T202/Y204 residue by measuring […] at 100 uM after 30 mins by Western blot analysis relative to control.
For assay [14], the target named is Mitogen-activated protein kinase 3 (Homo sapiens) (UniProt P27361). The assay can be described thus: Inhibition of human ERK1 using myelin basic protein as substrate measured in presence of [gamma33P]ATP.
For assay [15], the target named is Mitogen-activated protein kinase 1 (Homo sapiens) (UniProt P28482). Description: Inhibition of human ERK2 using myelin basic protein as substrate measured in presence of [gamma33P]ATP.

In ChEMBL document CHEMBL4229573, “Discovery of Quinazolines That Activate SOS1-Mediated Nucleotide Exchange on RAS” (ACS Med Chem Lett, 2018) one finds Activity, fold change (FC) and inhibition data, which are given here for nine molecules.

Each structure is given as a SMILES string. Activity calls are given as the source filed them. No cut-off for these calls is given here.

Chain of Mitogen-activated protein kinase 1 (Homo sapiens) (P28482 whole entry): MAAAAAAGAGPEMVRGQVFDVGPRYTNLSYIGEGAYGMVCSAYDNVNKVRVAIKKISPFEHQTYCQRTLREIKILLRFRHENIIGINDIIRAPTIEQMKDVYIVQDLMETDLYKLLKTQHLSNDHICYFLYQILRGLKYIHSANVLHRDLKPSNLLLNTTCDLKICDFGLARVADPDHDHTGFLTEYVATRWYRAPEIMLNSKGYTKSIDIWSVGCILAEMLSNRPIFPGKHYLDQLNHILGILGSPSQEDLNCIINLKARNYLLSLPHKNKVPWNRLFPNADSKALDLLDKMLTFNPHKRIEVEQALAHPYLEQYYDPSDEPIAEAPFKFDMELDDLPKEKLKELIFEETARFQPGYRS
Chain of Mitogen-activated protein kinase 3 (Homo sapiens) (P27361 whole entry): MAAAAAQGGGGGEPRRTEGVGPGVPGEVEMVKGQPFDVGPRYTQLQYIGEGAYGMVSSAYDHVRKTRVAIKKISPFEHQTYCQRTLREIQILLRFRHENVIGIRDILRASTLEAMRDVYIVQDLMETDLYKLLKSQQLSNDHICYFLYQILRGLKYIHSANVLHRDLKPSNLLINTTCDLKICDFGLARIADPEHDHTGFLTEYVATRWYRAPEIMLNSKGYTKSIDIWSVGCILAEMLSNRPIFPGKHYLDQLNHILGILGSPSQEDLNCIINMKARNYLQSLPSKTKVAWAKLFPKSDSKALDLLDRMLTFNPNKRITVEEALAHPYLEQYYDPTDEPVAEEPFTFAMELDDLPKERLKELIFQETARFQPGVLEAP

On to `CC[C@@H](Nc1nc(Nc2ccc(F)c(Cl)c2)nc2ccccc12)C1CCC1`, for which the result in assay [1] was inactive.
On to `CC(C)C[C@@H](Nc1nc(Nc2ccc(F)c(Cl)c2)nc2ccccc12)C1CC1`, for which the outcome in assay [1] was inactive.
For `Clc1cc(Cl)cc(Nc2nc(NCc3ccco3)c3ccccc3n2)c1`, in assay [1], the result was inactive.
In the case of `C[C@@H](Nc1nc(Nc2ccc(F)c(Cl)c2)nc2c(CCN)cccc12)C1CC1`, the fold change (FC) in assay [2] was determined as 1.22; in assay [3], 1.64; in assay [4] it was 0.97; in assay [5], 1.58; in assay [6], 1.61; in [7], 1.66. Further, the fold change (FC) in assay [8] worked out at 1.11; in assay [9], 1.82; in [10], 1.59; in assay [11] it was 1.87; in assay [12], 1.18; in [13] it was 0.44.
`C[C@@H](Nc1nc(Nc2ccc(F)c(Cl)c2)nc2c(C3=CCNCC3)cccc12)C1CC1`: the fold change (FC) in assay [2] was determined as 1.41; in assay [3], 1.08; in [4], 1.72; in assay [5] it was 1.6; in assay [6], 1.56; in [7], 1.51. The fold change (FC) in [8] amounted to 1.43; in assay [9], 1.29; in assay [10] it was 1.98; in assay [11], 1.98; in [12], 1.16; in assay [13], 0.58.
On to `C[C@@H](Nc1nc(Nc2ccc(F)c(Cl)c2)nc2ccccc12)C1CCC1`, for which the outcome in [1] was inactive.
Turning to `CC[C@H](Nc1nc(Nc2ccc(F)c(Cl)c2)nc2ccccc12)C1CC1`, the result in [1] was inactive.
In the case of `C[C@@H](Nc1nc(Nc2ccc(F)c(Cl)c2)nc2c(CN)cccc12)C1CC1`, the fold change (FC) in assay [2] is 1.15; in assay [3], 1.39; in assay [4], 0.98; in assay [5] it was 1.18; in [6], 1.14; in assay [7], 1.54. Moreover, the fold change (FC) in assay [8] came out at 1.05; in [9] it was 0.94; in assay [10] it was 1.83; in assay [11], 2.52; in assay [12], 2.43; in [13] it was 0.59.
Turning to `C[C@@H](Nc1nc(Nc2ccc(F)c(Cl)c2)nc2ccccc12)C1CC1`, the fold change (FC) is 0.95 in [2]; 0.85 in assay [3]; 0.53 in [4]; 0.69 in [5]; 1.26 in [6]; 1.39 in assay [7]. The fold change (FC) in assay [8] came to 1.16; in assay [9], 1.03; in [10], 1.67; in assay [11], 1.61; in assay [12], 3.68; in assay [13] it was 4.01. For the same molecule, the inhibition entry in assay [14] and in [15] was “inactive” each time.
